The target of test [1] is T1, Phenylethanolamine N-methyltransferase (Bos taurus, UniProt P10938).
T1 sequence (P10938 whole entry): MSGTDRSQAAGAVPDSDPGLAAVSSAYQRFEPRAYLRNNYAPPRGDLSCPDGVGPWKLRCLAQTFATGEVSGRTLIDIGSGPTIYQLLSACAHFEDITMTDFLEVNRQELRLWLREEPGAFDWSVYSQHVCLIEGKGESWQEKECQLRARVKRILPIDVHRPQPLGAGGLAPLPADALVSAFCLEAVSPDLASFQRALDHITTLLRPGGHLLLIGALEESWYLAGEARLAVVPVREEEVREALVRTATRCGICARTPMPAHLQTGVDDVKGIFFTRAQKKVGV
The test can be described thus: In vitro inhibitory activity against bovine adrenal phenylethanolamine N-methyl-transferase (PNMT).

The next test is filed under the species Bos taurus. As to the kind of experiment: Binding selectivity against PNMT and alpha-2-adrenoceptors, measured as a ratio of respective in vitro Ki's.
In test [2] the target is T2, Adrenergic receptor alpha-2 (Rattus norvegicus, UniProt P22086+P19328+P22909).
T2 sequence (P22086 whole entry): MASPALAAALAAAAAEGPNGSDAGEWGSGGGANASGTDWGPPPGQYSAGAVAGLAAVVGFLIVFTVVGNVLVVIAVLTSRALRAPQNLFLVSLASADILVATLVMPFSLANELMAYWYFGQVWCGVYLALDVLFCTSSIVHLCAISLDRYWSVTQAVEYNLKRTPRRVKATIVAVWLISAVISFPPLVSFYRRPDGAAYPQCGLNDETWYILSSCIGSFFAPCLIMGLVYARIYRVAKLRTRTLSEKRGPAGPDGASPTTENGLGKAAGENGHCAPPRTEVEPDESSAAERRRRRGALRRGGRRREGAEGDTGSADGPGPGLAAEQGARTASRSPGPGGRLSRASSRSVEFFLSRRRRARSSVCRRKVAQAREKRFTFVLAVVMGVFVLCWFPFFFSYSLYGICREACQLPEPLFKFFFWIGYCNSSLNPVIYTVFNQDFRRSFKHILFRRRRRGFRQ
T2 sequence (P19328 whole entry): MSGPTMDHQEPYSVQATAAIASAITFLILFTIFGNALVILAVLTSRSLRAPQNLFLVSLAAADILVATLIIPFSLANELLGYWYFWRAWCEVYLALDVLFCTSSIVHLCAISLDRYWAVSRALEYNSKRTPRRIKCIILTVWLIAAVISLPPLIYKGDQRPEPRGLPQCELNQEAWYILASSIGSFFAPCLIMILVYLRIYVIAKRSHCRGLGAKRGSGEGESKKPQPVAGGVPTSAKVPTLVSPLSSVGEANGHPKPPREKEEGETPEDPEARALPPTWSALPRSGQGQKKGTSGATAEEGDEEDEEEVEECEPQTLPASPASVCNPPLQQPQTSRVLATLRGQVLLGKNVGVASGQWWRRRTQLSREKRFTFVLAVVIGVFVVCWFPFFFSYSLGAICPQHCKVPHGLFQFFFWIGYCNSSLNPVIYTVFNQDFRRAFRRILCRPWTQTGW
T2 sequence (P22909 whole entry): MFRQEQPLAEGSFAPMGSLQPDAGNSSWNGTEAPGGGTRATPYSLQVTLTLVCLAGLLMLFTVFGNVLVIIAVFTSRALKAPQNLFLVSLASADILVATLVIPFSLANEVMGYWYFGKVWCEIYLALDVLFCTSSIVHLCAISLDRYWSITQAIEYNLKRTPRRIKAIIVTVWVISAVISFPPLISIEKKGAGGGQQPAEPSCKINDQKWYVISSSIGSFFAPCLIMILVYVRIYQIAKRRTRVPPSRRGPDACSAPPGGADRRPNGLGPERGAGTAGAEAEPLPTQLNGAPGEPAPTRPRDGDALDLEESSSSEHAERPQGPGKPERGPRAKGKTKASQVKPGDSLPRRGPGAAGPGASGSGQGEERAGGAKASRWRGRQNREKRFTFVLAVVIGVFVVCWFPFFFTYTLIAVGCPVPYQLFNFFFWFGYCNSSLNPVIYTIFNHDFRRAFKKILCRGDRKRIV
As to the kind of experiment: In vitro inhibitory activity against Alpha-2 adrenergic receptor using [3H]clonidine as radioligand in male Sprague-Dawley rats. It is filed as protein assay. The method in brief: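 Rat cerebral cortex (male Sprague–Dawley) homogenised in ice-cold 50 mM Tris/HCl pH 7.7, washed by three 50 000g spins, resuspended in 200 volumes. [3H]clonidine 4.0 nM final, 25 °C for 30 min, filtration, scintillation counting. Nonspecific binding with 2 μM phentolamine. Quadruplicate, five concentrations over 16-fold range. IC50 by log-probit; Ki = IC50/(1+[clonidine]/KD).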

In test [3] the target is T1, Phenylethanolamine N-methyltransferase. The test can be described thus: In vitro inhibitory activity against bovine adrenal phenylethanolamine N-methyltransferase(PNMT).

The structures appear in SMILES notation.

Consider `COc1ccc2c(c1)CNCC2`, for which the inhibition constant (Ki) in test [1] stood at 21 µM. The Selectivity in the test filed under Bos taurus is 0.022. For `C=CCS(=O)(=O)c1ccc2c(c1)CNCC2`, the Ki in test [1] stood at 9.8 µM. In the test filed under Bos taurus, the Selectivity came to 9.7. In test [1], `O=C(O)c1ccc2c(c1)CNCC2` came in with a Ki of 470 µM. Besides, the Selectivity in the test filed under Bos taurus worked out at 1. For `CS(=O)(=O)Nc1ccc2c(c1)CNCC2`, the Selectivity in the test listed under Bos taurus is 0.23. `COC(=O)c1ccc2c(c1)CNCC2` registered a Ki in test [1] of 6.7 µM. Also, in the test listed under Bos taurus, the Selectivity is 0.68. With `C[S+]([O-])c1ccc2c(c1)CNCC2` (configuration not stated), the inhibition constant Ki in test [2] is 51 µM; in test [1], 45 µM. Moreover, the Selectivity in the test filed under Bos taurus worked out at 1.1. With `NS(=O)(=O)c1ccc2c(c1)CNCC2`, the Selectivity in the test filed under Bos taurus was found to be 180.

`Nc1ccc2c(c1)CNCC2` had an inhibitory constant (Ki) in test [1] of 27 µM. Further, the Selectivity in the test filed under Bos taurus is 0.11. The corresponding values for `NCc1ccc2c(c1)CNCC2` are 1900 µM and 0.0063. The corresponding values for `CC(=O)c1ccc2c(c1)CNCC2` are 4.9 µM and 1.2. Turning to `CC(=O)Nc1ccc2c(c1)CNCC2`, the values for the inhibition constant (Ki) in test [2] and in test [1] were 9.1 µM and 190 µM, respectively. In addition, the Selectivity in the test listed under Bos taurus is 0.48. With `Brc1ccc2c(c1)CNCC2`, affinity in test [3] was put at a Ki of 0.29 µM. Consider `Oc1ccc2c(c1)CNCC2`, for which the Selectivity in the test listed under Bos taurus was determined as 0.85. In the case of `O=S(=O)(Nc1ccc(Cl)cc1)c1ccc2c(c1)CNCC2`, the Selectivity in the test filed under Bos taurus turned out to be 2.4. On to `NC(=O)c1ccc2c(c1)CNCC2`, for which, in test [1], the inhibition constant (Ki) amounted to 64 µM. Besides, the Selectivity in the test filed under Bos taurus was 0.36. The corresponding values for `CS(=O)(=O)N(c1ccc2c(c1)CNCC2)S(C)(=O)=O` are ~4500 µM and 0.042. `O=C(c1ccccc1)c1ccc2c(c1)CNCC2`: the Ki in test [1] was found to be 2.9 µM. For the same compound, the Selectivity in the test listed under Bos taurus amounted to 9.3. Take `O=S(=O)(c1ccccc1)c1ccc2c(c1)CNCC2`: the figures for the inhibition constant (Ki) in test [2] and in test [1] were 21 µM and 14 µM, respectively. The Selectivity in the test filed under Bos taurus turned out to be 1.5.

Consider `OCc1ccc2c(c1)CNCC2`, for which affinity in test [1] was put at a Ki of 11 µM. The Selectivity in the test listed under Bos taurus was 0.21. The corresponding values for `O=[N+]([O-])c1ccc2c(c1)CNCC2` are 0.41 µM and 10. As for `N#Cc1ccc2c(c1)CNCC2`, the affinity in test [1] corresponds to a Ki of 1.4 µM. Moreover, the Selectivity in the test listed under Bos taurus was determined as 5.2. The corresponding values for `O=C(c1ccc2c(c1)CNCC2)C(F)(F)F` are 5.7 µM and 5.6.

On to `CS(=O)(=O)NCc1ccc2c(c1)CNCC2`, for which, in the test listed under Bos taurus, the Selectivity came to 0.055. In test [3], `O=S(=O)(c1ccc2c(c1)CNCC2)C(Cl)(Cl)Cl` had an inhibition constant Ki of 1.3 µM. With `CS(=O)(=O)c1ccc2c(c1)CNCC2`, the Ki in test [2] amounted to 160 µM; in test [1], 1.3 µM. The Selectivity in the test listed under Bos taurus turned out to be 120.

(Values after ChEMBL document CHEMBL1132196, “Synthesis, biochemical evaluation, and classical and three-dimensional quantitative structure-activity relationship studies of 7-substituted-1,2,3,4-tetrahydroisoquinolines and their relative affinities toward phenylethanolamine N-methyltransferase and the alpha2-adrenoceptor” (J Med Chem, 1999).)
